Assay results published in article PMC9134932 (CNS Oncology, 2022).
Values joined by “and” are separate entries in the source; they are usually repeats but may differ in a detail not shown here. Equal entries are not always repeated. Where two headings read alike, the source gives them in different places. Marks after values point to notes of the source that are not given here.

Assays:
[1] = test system: patients with recurrent malignant glioma; assay: Phase I dose escalation; format: in vivo, human
How it was run: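 Dose assignment used accelerated titration, then 3 + 3. Planned levels were 1, 2, 4, 8 and 16 mg/kg, given BID on Mon/Wed/Fri for 2 weeks per 28-day cycle, as an oral suspension. Toxicity was assessed at baseline and before each cycle, graded by CTCAE v4.0. Dose was held for grade II toxicity and cut by 30% or one level for grade III. DSMB approval was required before each cohort change.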

[2] = test system: recurrent glioblastoma (GBM); assay: Clinical outcome: PFS, OS, MRI response; format: in vivo, human
How it was run: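 Oral dosing as weight-based powder reconstituted into a liquid suspension just before intake, BID on Mon/Wed/Fri for 2 weeks of each 28-day cycle, for up to 12 cycles or until progression. MRI at baseline, then about every 2–3 months, scored by iRANO on FLAIR and post-contrast T1WI. Intention-to-treat population. Kaplan–Meier estimates of PFS and OS, with OS counted from initial diagnosis.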

[3] = PK of WP1066 in human plasma; format: in vivo; conditions: 1-8 mg/kg oral
p-STAT3 (Y705) in PBMCs = assay: Intracellular p-STAT3 staining of patient PBMCs by flow cytometry; format: in vivo, human
How it was run: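 Blood was processed at once because the p-STAT3 signal decays ex vivo. Ficoll-isolated PBMCs (6 × 10^6 in PBS) were fixed in 2% paraformaldehyde (final) for 10 min at 37°C, then permeabilised in ice-cold 90% methanol for 30 min. Staining was PE-anti-p-STAT3 (Y705) for 1 h at RT, in duplicate wells, with duplicate isotype-control wells and one unstained well. Duplicate specimens were run in parallel. Read-out was % p-STAT3+ PBMCs by flow cytometry versus baseline (0 h); paired t-test.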

PBMCs = assay: Immune monitoring of patient PBMCs; format: in vivo, human; conditions: for Th1 to Th2 ratio: % CD3+ CD4+ IFN-γ+ divided by % CD3+ CD4+ IL-4+ T cells; for Cytotoxic CD8 to Treg ratio: % CD3+ CD8+ IFN-γ+ divided by % CD3+ CD4+ CD25+ Foxp3+ cells
How it was run: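 PBMCs were taken at C1D1 0 and 4 h, C1D2 0 h, and C1D8 0 and 4 h, then isolated from heparinised blood on Ficoll 1077. Cells were held 4–5 h at 37°C in T cell medium with protein transport inhibitor, Fc-blocked 15 min on ice, and given fixable viability dye 30 min at 4°C. Surface staining, fix/perm and intracellular staining followed, then flow cytometry. Th1:Th2 = %CD3+CD4+IFN-γ+ / %CD3+CD4+IL-4+. CD8:Treg = %CD3+CD8+IFN-γ+ / %CD3+CD4+CD25+FoxP3+.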

[4] = test system: established intracerebral melanoma; conditions: versus 0% of vehicle control mice (p = 0.0076); cited from earlier work
[5] = test system: genetically engineered murine models of gliomas; conditions: p < 0.01; cited from earlier work
[6] = no reference given, cited from earlier work
[7] = i.v. 40 mg/kg, no reference given, cited from earlier work
[8] = three weeks after the last administration; range: 0.52-4.0; no reference given; cited from earlier work
glioma cancer cells = conditions: read-out: direct IC50 of glioma cancer cells; cited from earlier work
[9] = test system: immune modulatory effects; conditions: cited from earlier work
GL261 glioma model = conditions: cited from earlier work
[10] = count in enrolled patient population (n = 8), all dose levels
[11] = sum over all toxicities, enrolled patient population (n = 8)
[12] = 1 mg/kg, C1D1 0 h (baseline before first dose)
[13] = 2 mg/kg, C1D1 0 h (baseline before first dose)
[14] = 4 mg/kg, C1D1 0 h (baseline before first dose)
[15] = 8 mg/kg, C1D1 0 h (baseline before first dose)

C[C@H](NC(=O)/C(C#N)=C/c1cccc(Br)n1)c1ccccc1 [WP1066]
hematological events such as thrombocytopenia or lymphopenia ([1]; 8 patients, 1-8 mg/kg): no significant hematological events | treatment-related deaths ([1]; 8 patients, 1-8 mg/kg): No treatment-related deaths occurred | patients with the most common adverse event, grade 1 nausea and diarrhea ([1]; 8 patients, all dose levels): 50% | Alanine aminotransferase increased, Grade 1 [1, 10]: 1 | Alanine aminotransferase increased, Grade 2 [1, 10]: 1 | Cardiac disorders, other-sinus rhythm probable left atrial enlargement, Grade 1 [1, 10]: 1 | Cholesterol high, Grade 1 [1, 10]: 1 | Creatinine increase, Grade 1 [1, 10]: 1 | Diarrhea, Grade 1 [1, 10]: 4 | Diarrhea, Grade 2 [1, 10]: 1 | Gastrointestinal disturbance, Grade 1 [1, 10]: 1 | Heartburn, Grade 1 [1, 10]: 1 | Lymphocyte count decrease, Grade 1 [1, 10]: 1 | Lymphocyte count decrease, Grade 2 [1, 10]: 3 | Lymphocyte count decrease, Grade 3 [1, 10]: 0 | Lymphocyte count decrease, Grade 4 [1, 10]: 0 | Lymphocyte count decrease, Grade 5 [1, 10]: 0 | Nausea, Grade 1 [1, 10]: 4 | Neutrophil count decreased, Grade 1 [1, 10]: 2 | Neutrophil count decreased, Grade 2 [1, 10]: 0 | Neutrophil count decreased, Grade 3 [1, 10]: 0 | Neutrophil count decreased, Grade 4 [1, 10]: 0 | Neutrophil count decreased, Grade 5 [1, 10]: 0 | Platelet count decrease, Grade 1 [1, 10]: 1 | Platelet count decrease, Grade 2 [1, 10]: 0 | Platelet count decrease, Grade 3 [1, 10]: 0 | Platelet count decrease, Grade 4 [1, 10]: 0 | Platelet count decrease, Grade 5 [1, 10]: 0 | Vomiting, Grade 1 [1, 10]: 1 | White blood cell decrease, Grade 1 [1, 10]: 3 | White blood cell decrease, Grade 2 [1, 10]: 1 | White blood cell decrease, Grade 3 [1, 10]: 0 | White blood cell decrease, Grade 4 [1, 10]: 0 | White blood cell decrease, Grade 5 [1, 10]: 0 | tolerability of the oral formulation ([1]; dose level 4 (8 mg/kg), all three subjects): oral aversion to the formulation | Total toxicities, Grade 2 [1, 11]: 6 | Total toxicities, Grade 3 [1, 11]: 0 | Total toxicities, Grade 4 [1, 11]: 0 | Total toxicities, Grade 5 [1, 11]: 0 | 6-month PFS (PFS6) rate ([2]; 8 patients): 0% | longest response duration ([2]; 8 patients): exceeded 3.25 months | estimated 1-year OS rate ([2]; Kaplan-Meier, 8 patients): 100% | median overall survival (OS) ([2]; from the time of the initial diagnosis, 95% CI: 22.5 months-NA months): 25 months | Survival weeks ([2]; individual patient at 1 mg/kg): Alive | Survival weeks ([2]; individual patient at 2 mg/kg): 65 weeks | Survival weeks ([2]; individual patients at 4 mg/kg, 4 mg/kg): 108 weeks and 109 weeks and 194 weeks | Survival weeks ([2]; individual patients at 8 mg/kg, 8 mg/kg): 115 weeks and 98 weeks and Alive | dose dependence of Cmax [3]: dose dependent increase in the Cmax | % of p-STAT3+ PBMC (p-STAT3 (Y705) in PBMCs; [12]): 39.9% | % of p-STAT3+ PBMC (p-STAT3 (Y705) in PBMCs; 1 mg/kg, C1D1 4 h): 33.4% | % of p-STAT3+ PBMC (p-STAT3 (Y705) in PBMCs; 1 mg/kg, C1D2 0 h): 31.8% | % of p-STAT3+ PBMC (p-STAT3 (Y705) in PBMCs; 1 mg/kg, C1D8 0 h): 19.3% | % of p-STAT3+ PBMC (p-STAT3 (Y705) in PBMCs; 1 mg/kg, C1D8 4 h): 15.7% | % of p-STAT3+ PBMC (p-STAT3 (Y705) in PBMCs; [13]): 38.1% | % of p-STAT3+ PBMC (p-STAT3 (Y705) in PBMCs; 2 mg/kg, C1D1 4 h): 33.8% | % of p-STAT3+ PBMC (p-STAT3 (Y705) in PBMCs; 2 mg/kg, C1D2 0 h): 31.5% | % of p-STAT3+ PBMC (p-STAT3 (Y705) in PBMCs; 2 mg/kg, C1D8 0 h): 27.6% | % of p-STAT3+ PBMC (p-STAT3 (Y705) in PBMCs; 2 mg/kg, C1D8 4 h): 34.8% | % of p-STAT3+ PBMC (p-STAT3 (Y705) in PBMCs; [14]): 35.0% and 27.8% and 35.9% | % of p-STAT3+ PBMC (p-STAT3 (Y705) in PBMCs; 4 mg/kg, C1D1 4 h): 28.2% and 30.9% and 36.0% | % of p-STAT3+ PBMC (p-STAT3 (Y705) in PBMCs; 4 mg/kg, C1D2 0 h): 26.9% and 29.7% and 45.8% | % of p-STAT3+ PBMC (p-STAT3 (Y705) in PBMCs; 4 mg/kg, C1D8 0 h): 37.7% and 27.3% | % of p-STAT3+ PBMC (p-STAT3 (Y705) in PBMCs; 4 mg/kg, C1D8 4 h): 22.7% and 21.1% and 35.3% | lowest dose with p-STAT3 suppression in peripheral blood (PBMCs) (p-STAT3 (Y705) in PBMCs; oral BID, longitudinal administration): 1 mg/kg | % IFN-γ+ CD8 T cells (PBMCs; [12]): 8.3% | % of FoxP3 Tregs (PBMCs; [12]): 6.9% | Th1 to Th2 ratio (PBMCs; 1 mg/kg, C1D1 0 h (baseline)): 0.3 | Cytotoxic CD8 to Treg ratio (PBMCs; 1 mg/kg, C1D1 0 h (baseline)): 1.2 | % IFN-γ+ CD8 T cells (PBMCs; 1 mg/kg, C1D8 4 h): 45.3% | % of FoxP3 Tregs (PBMCs; 1 mg/kg, C1D8 4 h): 3.9% | Th1 to Th2 ratio (PBMCs; 1 mg/kg, C1D8 4 h): 1.0 | Cytotoxic CD8 to Treg ratio (PBMCs; 1 mg/kg, C1D8 4 h): 11.7 | % IFN-γ+ CD8 T cells (PBMCs; [13]): 8.8% | % of FoxP3 Tregs (PBMCs; [13]): 8.8% | % IFN-γ+ CD8 T cells (PBMCs; 2 mg/kg, C1D8 4 h): 7.0% | % of FoxP3 Tregs (PBMCs; 2 mg/kg, C1D8 4 h): 7.6% | Th1 to Th2 ratio (PBMCs; 2 mg/kg, C1D8 4 h): 0.5 | Cytotoxic CD8 to Treg ratio (PBMCs; 2 mg/kg, C1D8 4 h): 0.9 | % IFN-γ+ CD8 T cells (PBMCs; [14]): 4.6% and 0.9% and 4.0% | % of FoxP3 Tregs (PBMCs; [14]): 5.3^§ % and 4.9% and 4.0% | % of FoxP3 Tregs (PBMCs; 4 mg/kg, C1D8 4 h): 8.4% and 5.9% | % IFN-γ+ CD8 T cells (PBMCs; [15]): 27.4% and 31.7% | % of FoxP3 Tregs (PBMCs; [15]): 3.7% and 2.4% and 6.9% | Cytotoxic CD8 to Treg ratio (PBMCs; 8 mg/kg, C1D1 0 h (baseline)): 7.4 and 4.6 | % IFN-γ+ CD8 T cells (PBMCs; 8 mg/kg, C1D8 4 h): 3.6% and 0.1% | % of FoxP3 Tregs (PBMCs; 8 mg/kg, C1D8 4 h): 5.4% and 2.1% and 5.8% | Th1 to Th2 ratio (PBMCs; 8 mg/kg, C1D8 4 h): 2.4 and 1.8 | FoxP3+ Tregs in PBMCs versus baseline (PBMCs; after 172 h of treatment): not significantly altered | animals surviving long term [4]: 80% | increase in median survival time [5]: 55.5% | oral bioavailability ([6]; methylcellulose-based oral nanoparticle formulation): approximately 30% | mean peak plasma concentration ([6]; preclinical dose of 40 mg/kg): 4.31 µM | mean concentration within the brain ([7]; at 15 min): 162 µM | mean concentration within the brain ([7]; at 6 h): 6 µM | concentration within orthotopic brain tumors [8]: 2.3 µM | IC50 (glioma cancer cells): 2 to 5 µM | concentration at which immune modulatory effects start [9]: around 0.1 μM | therapeutic effect in combination with radiation therapy (GL261 glioma model; GL261 glioma model, lost in immune-incompetent animals): long-term survivors and enhanced median survival time relative to monotherapy | therapeutic effect as monotherapy (GL261 glioma model; preclinical murine studies, 60 mg/kg): failed to demonstrate any therapeutic effect
